{"source": "ChEMBL document CHEMBL4007382", "about": "(Eur J Med Chem, 2017)", "key": {"Mus musculus [1]": {"tested_on": "Mus musculus", "assay": "Cardiotoxicity in Kunming mouse assessed as change in heart rate at 20 mg/kg, ip measured after 1 mins by electrocardiogram (reference value: -4.04 +/- 7.52)", "format": "toxicity, organism-based", "settings": "in vivo"}, "Mus musculus [2]": {"tested_on": "Mus musculus", "assay": "Cardiotoxicity in Kunming mouse assessed as change in heart rate at 20 mg/kg, ip measured after 25 mins by electrocardiogram (reference value: -43.17 +/- 15.26)", "format": "toxicity, organism-based", "settings": "in vivo"}, "Acetylcholinesterase": {"biological_target": "Acetylcholinesterase (Homo sapiens, UniProt P22303)", "sequence (P22303 whole entry)": "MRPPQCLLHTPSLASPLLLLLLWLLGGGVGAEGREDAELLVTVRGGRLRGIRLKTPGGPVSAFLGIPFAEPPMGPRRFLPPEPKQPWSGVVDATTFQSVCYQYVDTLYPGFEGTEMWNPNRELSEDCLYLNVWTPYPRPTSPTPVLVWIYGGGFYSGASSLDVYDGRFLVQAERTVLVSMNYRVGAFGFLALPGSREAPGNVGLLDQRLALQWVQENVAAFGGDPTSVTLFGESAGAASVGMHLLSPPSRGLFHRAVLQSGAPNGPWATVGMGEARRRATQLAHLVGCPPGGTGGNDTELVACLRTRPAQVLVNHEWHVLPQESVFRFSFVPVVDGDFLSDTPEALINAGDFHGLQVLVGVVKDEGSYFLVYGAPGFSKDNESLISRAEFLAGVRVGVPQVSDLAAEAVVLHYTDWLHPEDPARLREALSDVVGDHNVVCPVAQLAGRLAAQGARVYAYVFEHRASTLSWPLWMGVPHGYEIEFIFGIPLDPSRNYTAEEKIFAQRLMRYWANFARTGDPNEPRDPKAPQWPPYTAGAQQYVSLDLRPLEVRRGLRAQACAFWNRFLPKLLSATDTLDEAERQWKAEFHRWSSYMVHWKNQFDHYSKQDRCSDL", "assay": "Inhibition of human blood AChE using acetylthiocholine as substrate"}, "Mus musculus [3]": {"tested_on": "Mus musculus", "assay": "Cardiotoxicity in Kunming mouse assessed as change in heart rate at 20 mg/kg, ip measured after 33 mins by electrocardiogram (reference value: -39.12 +/- 24.73)", "format": "toxicity, organism-based", "settings": "in vivo, 0.55 h"}, "Mus musculus [4]": {"tested_on": "Mus musculus", "assay": "Cardiotoxicity in Kunming mouse assessed as change in heart rate at 20 mg/kg, ip measured after 8 mins by electrocardiogram (reference value: -27.98 +/- 16.02)", "format": "toxicity, organism-based", "settings": "in vivo"}, "Cholinesterase [5]": {"biological_target": "T1, Cholinesterase (Equus caballus, UniProt P81908)", "T1 sequence (P81908 whole entry)": "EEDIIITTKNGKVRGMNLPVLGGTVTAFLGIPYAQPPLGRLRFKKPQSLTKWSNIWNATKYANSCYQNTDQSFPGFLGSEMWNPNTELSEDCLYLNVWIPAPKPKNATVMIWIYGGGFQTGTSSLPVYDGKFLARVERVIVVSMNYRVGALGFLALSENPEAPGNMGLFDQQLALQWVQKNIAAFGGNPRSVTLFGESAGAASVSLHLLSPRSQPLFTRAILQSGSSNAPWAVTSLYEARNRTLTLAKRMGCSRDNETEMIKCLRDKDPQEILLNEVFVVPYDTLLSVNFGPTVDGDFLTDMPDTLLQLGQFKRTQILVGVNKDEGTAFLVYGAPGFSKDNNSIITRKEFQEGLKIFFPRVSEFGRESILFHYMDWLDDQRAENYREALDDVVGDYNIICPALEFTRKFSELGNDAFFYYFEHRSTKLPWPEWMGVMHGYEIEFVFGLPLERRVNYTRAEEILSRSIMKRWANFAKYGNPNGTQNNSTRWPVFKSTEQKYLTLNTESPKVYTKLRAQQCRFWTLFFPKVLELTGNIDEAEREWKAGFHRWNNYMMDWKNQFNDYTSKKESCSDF", "assay": "Inhibition of equine serum BuChE using S-butyrylthiocholine iodide as substrate preincubated for 60 mins followed by substrate addition measured after 5 mins by Ellman's method", "outline": "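Equine serum BChE (0.1 U/mL) in 100 mM sodium phosphate, pH 8, was preincubated at 37°C for 60 min with seven inhibitor concentrations (top 1×10^-5 M; stocks in acetonitrile:water 1:9). Added mix contained BTCh 2.5 mM and DTNB 3.4 mM. A412 was read for 5 min at 37°C, with enzyme-free blank subtracted. Triplicates.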"}, "Mus musculus [6]": {"tested_on": "Mus musculus", "assay": "Cardiotoxicity in Kunming mouse assessed as change in heart rate at 20 mg/kg, ip measured after 27 mins by electrocardiogram (reference value: -44.4 +/- 23.19)", "format": "toxicity, organism-based", "settings": "in vivo, 0.45 h"}, "Mus musculus [7]": {"tested_on": "Mus musculus", "assay": "Cardiotoxicity in Kunming mouse assessed as change in heart rate at 20 mg/kg, ip measured after 14 mins by electrocardiogram (reference value: -38.12 +/- 19.53)", "format": "toxicity, organism-based", "settings": "in vivo"}, "Mus musculus [8]": {"tested_on": "Mus musculus", "assay": "Cardiotoxicity in Kunming mouse assessed as change in heart rate at 20 mg/kg, ip measured after 6 mins by electrocardiogram (reference value: -19.47 +/- 22.55)", "format": "toxicity, organism-based", "settings": "in vivo, 0.1 h"}, "Cholinesterase [9]": {"biological_target": "T1, Cholinesterase", "assay": "Irreversible inhibition of equine serum BuChE assessed as second order carbamylation rate constant using S-butyrylthiocholine iodide as substrate preincubated up to 45 mins followed by substrate addition measured after 5 mins", "outline": "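Equine BChE, pH 8, 37°C, was preincubated for 1, 2, 4, 8, 15, 30 and 45 min with inhibitor at 1×10^-7 to 5×10^-6 M (seven levels). Residual activity was read by Ellman with BTCh and normalised to a water control at each time. kobs came from a one-phase exponential decay fit; k_I1 came from the linear kobs versus concentration relation.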"}, "Mus musculus [10]": {"tested_on": "Mus musculus", "assay": "Cardiotoxicity in Kunming mouse assessed as change in heart rate at 20 mg/kg, ip measured after 18 mins by electrocardiogram (reference value: -37.61 +/- 15)", "format": "toxicity, organism-based", "settings": "in vivo, 0.3 h"}, "Cholinesterase [11]": {"biological_target": "Cholinesterase (Homo sapiens, UniProt P06276)", "sequence (P06276 whole entry)": "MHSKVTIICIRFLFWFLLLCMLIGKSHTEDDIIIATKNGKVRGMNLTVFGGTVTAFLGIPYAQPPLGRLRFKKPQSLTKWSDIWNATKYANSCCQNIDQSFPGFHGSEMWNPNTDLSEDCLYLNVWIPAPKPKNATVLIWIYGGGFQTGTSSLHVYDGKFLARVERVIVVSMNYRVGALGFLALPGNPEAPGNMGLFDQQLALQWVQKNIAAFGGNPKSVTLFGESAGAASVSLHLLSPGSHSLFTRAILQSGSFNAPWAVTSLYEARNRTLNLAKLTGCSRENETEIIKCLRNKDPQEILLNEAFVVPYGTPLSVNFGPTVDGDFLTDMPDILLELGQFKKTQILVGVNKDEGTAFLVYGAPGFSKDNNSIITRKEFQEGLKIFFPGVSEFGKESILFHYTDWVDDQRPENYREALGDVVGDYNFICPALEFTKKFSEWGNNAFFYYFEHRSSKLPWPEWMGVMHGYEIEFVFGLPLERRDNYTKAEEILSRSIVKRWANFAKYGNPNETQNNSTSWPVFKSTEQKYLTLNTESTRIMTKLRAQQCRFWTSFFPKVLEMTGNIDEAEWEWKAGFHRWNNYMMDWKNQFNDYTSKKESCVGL", "assay": "Inhibition of human blood BuChE using butyrylthiocholine as substrate", "outline": "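Source was plasma from heparinised blood of one healthy donor, centrifuged at 1000 × g for 20 min at 25°C, stored at -80°C and diluted 150X. Ellman assay at pH 8 and 37°C with 60 min preincubation and seven inhibitor concentrations in water, 5×10^-8 to 5×10^-10 M. Triplicates.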"}, "Mus musculus [12]": {"tested_on": "Mus musculus", "assay": "Cardiotoxicity in Kunming mouse assessed as change in heart rate at 20 mg/kg, ip measured after 16 mins by electrocardiogram (reference value: -38.67 +/- 10.18)", "format": "toxicity, organism-based", "settings": "in vivo"}}, "data": [{"molecule": "CN(C)C(=O)Oc1cc(OC(=O)N(C)C)cc(C(O)CNC(C)(C)C)c1", "note": "(stereo not given) [BAMBUTEROL]", "values": [{"measurement": "Activity", "setting": "Mus musculus [1]", "value": -2.81, "unit": "bpm"}, {"measurement": "Activity", "setting": "Mus musculus [2]", "value": 30.43, "unit": "bpm"}, {"measurement": "IC50", "setting": "Acetylcholinesterase", "value": 30000, "unit": "nM"}, {"measurement": "Activity", "setting": "Mus musculus [3]", "value": 4.05, "unit": "bpm"}, {"measurement": "Activity", "setting": "Mus musculus [4]", "value": 9.76, "unit": "bpm"}, {"measurement": "IC50", "setting": "Cholinesterase [5]", "value": 119, "unit": "nM"}, {"measurement": "Activity", "setting": "Mus musculus [6]", "value": -1.54, "unit": "bpm"}, {"measurement": "Activity", "setting": "Mus musculus [7]", "value": 39.93, "unit": "bpm"}, {"measurement": "Activity", "setting": "Mus musculus [8]", "value": 16.63, "unit": "bpm"}, {"measurement": "Ki", "setting": "Cholinesterase [9]", "value": 1.44, "unit": "×10⁵ /M/min"}, {"measurement": "Activity", "setting": "Mus musculus [10]", "value": 32.35, "unit": "bpm"}, {"measurement": "IC50", "setting": "Cholinesterase [11]", "value": 3, "unit": "nM"}, {"measurement": "Activity", "setting": "Mus musculus [12]", "value": 57.32, "unit": "bpm"}]}, {"molecule": "CCC(C)(C)NCC(O)c1cc(OC(=O)N(C)C)cc(OC(=O)N(C)C)c1.Cl", "note": "(stereo not given)", "values": [{"measurement": "Activity", "setting": "Mus musculus [1]", "value": -18.58, "unit": "bpm"}, {"measurement": "Activity", "setting": "Mus musculus [2]", "value": -44.42, "unit": "bpm"}, {"measurement": "Activity", "setting": "Mus musculus [3]", "value": -39.88, "unit": "bpm"}, {"measurement": "Activity", "setting": "Mus musculus [4]", "value": -32.94, "unit": "bpm"}, {"measurement": "IC50", "setting": "Cholinesterase [5]", "value": 126, "unit": "nM"}, {"measurement": "Activity", "setting": "Mus musculus [6]", "value": -32.47, "unit": "bpm"}, {"measurement": "Activity", "setting": "Mus musculus [7]", "value": -51.28, "unit": "bpm"}, {"measurement": "Activity", "setting": "Mus musculus [8]", "value": -31.29, "unit": "bpm"}, {"measurement": "Ki", "setting": "Cholinesterase [9]", "value": 1.42, "unit": "×10⁵ /M/min"}, {"measurement": "Activity", "setting": "Mus musculus [10]", "value": -38.45, "unit": "bpm"}, {"measurement": "Activity", "setting": "Mus musculus [12]", "value": -42.02, "unit": "bpm"}]}, {"molecule": "CCN(C)C(=O)Oc1cc(OC(=O)N(C)CC)cc(C(O)CNC(C)(C)CC)c1.Cl", "note": "(stereo not given)", "values": [{"measurement": "Activity", "setting": "Mus musculus [1]", "value": -0.1, "unit": "bpm"}, {"measurement": "Activity", "setting": "Mus musculus [2]", "value": -0.22, "unit": "bpm"}, {"measurement": "Activity", "setting": "Mus musculus [3]", "value": -2.93, "unit": "bpm"}, {"measurement": "Activity", "setting": "Mus musculus [4]", "value": -4.23, "unit": "bpm"}, {"measurement": "IC50", "setting": "Cholinesterase [5]", "value": 116, "unit": "nM"}, {"measurement": "Activity", "setting": "Mus musculus [6]", "value": -4.43, "unit": "bpm"}, {"measurement": "Activity", "setting": "Mus musculus [7]", "value": -4.15, "unit": "bpm"}, {"measurement": "Activity", "setting": "Mus musculus [8]", "value": -1.48, "unit": "bpm"}, {"measurement": "Ki", "setting": "Cholinesterase [9]", "value": 1.49, "unit": "×10⁵ /M/min"}, {"measurement": "Activity", "setting": "Mus musculus [10]", "value": 5.47, "unit": "bpm"}, {"measurement": "Activity", "setting": "Mus musculus [12]", "value": 3.92, "unit": "bpm"}]}]}
